Ecoli tolC – blocks growth of E. coli BW25113 tolC mutant. OD615. growth inhibition, % at 10 µM (by protocol). 2.2% of 65,000 active;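 active = growth inhibition at or above a cutoff equal to the mean over every tested compound plus 3 SD, cut at about 60% in these data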;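 note: growth measured after 20 h incubation at 37 °C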
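test system = E. coli BW25113 ΔtolC::kan bacteria | medium = LB with kanamycin 50 µg/mL | signal = OD at 615 nm | schedule = 37 °C, 20 h exposure | evaluation = % inhibition of E. coli growth | compound dosing = one dose of 10 µM final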
PostGolgi yeast – growth inhibition of a yeast mutant, post-Golgi transport screen; post-Golgi transport phenotypic cell assay; inhibition, % at 10 µM; 0.9% of 98,000 active;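 note: yeast cells grown in 1536-well plates; yeast grown about 18 h at 30C before absorbance read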
E coli WT exp – growth inhibitors of E. coli BW25113 wild type; AID 710; 0.15% of 98,000 active; OD600 absorbance; growth inhibition, % at 100 µM;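 active = growth inhibition above about 50% at one test dose, limit read from the data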;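 note: growth measured after 20 h incubation at 37 °C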
PTK2B oligo ant – blocks oligomerization of human Pyk2 in cells; 0.83% of 99,000 active; AID 1347419; z-score (the deposit names both 25 µM and 10 µM); Q293 cells, Pyk2 FERM NanoBiT luminescence; stronger effect = lower value;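 active = Z-score of -3 or lower, scaled per plate to the spread of control and sample wells; inactive = z-score above -3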;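 note: negative z-score means lost luminescence so less FERM oligomerization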
Target sequence (Q14289 whole entry, looked up): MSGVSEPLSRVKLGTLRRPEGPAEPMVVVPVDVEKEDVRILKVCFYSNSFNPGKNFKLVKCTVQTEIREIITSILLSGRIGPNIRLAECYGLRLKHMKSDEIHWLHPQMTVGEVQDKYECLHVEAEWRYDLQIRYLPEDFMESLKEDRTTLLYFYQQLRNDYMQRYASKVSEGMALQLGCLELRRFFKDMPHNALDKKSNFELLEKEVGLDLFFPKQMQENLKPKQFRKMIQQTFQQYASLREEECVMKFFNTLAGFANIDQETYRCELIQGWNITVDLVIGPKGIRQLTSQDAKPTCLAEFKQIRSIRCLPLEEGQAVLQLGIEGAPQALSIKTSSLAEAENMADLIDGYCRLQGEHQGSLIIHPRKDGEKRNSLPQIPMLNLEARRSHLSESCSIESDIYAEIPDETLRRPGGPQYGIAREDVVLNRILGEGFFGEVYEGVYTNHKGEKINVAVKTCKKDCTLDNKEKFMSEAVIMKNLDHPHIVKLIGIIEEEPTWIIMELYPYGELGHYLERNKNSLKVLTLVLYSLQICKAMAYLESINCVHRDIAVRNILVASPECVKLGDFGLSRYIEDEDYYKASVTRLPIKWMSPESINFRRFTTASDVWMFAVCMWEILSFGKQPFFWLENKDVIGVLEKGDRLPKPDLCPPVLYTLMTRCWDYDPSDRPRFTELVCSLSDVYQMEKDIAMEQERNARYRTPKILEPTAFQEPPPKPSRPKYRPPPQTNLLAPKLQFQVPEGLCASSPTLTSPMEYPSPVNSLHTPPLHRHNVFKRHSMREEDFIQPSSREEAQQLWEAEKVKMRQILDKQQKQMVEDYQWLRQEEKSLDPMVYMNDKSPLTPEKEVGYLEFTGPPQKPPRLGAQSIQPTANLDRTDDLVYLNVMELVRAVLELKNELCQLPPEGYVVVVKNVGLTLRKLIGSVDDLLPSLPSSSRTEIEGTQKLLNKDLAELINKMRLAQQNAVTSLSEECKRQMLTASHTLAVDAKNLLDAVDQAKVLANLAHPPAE
Cav3 T inh – blocks human Cav3.2 T-type calcium channel. O95180. AID 449739. Cav3.2-expressing cells, Fluo-4 calcium fluorescence FDSS; stronger effect = lower value. 4% of 100,000 active. B-score at 10 µM;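 active = single-dose well whose peak fluorescence ratio is a statistical outlier from its plate by either plate-standardised score or position-corrected B-score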
PostGolgi ctrl – yeast control strain growth, post-Golgi counter-screen | inhibition, % at 10 µM | efflux-deficient yeast background strain, growth absorbance A615, 16 h | 5% of 98,000 active
An asterisk follows results filed as active; x = no result shown. Hits are enriched below; roughly 8.7% of the tested compounds scored in any of these assays. Cut-off read from the data, not from the text of the source, unless noted: active = inhibition above about 30%; inactive = the rest.

SMILES	Ecoli tolC	PostGolgi yeast	E coli WT exp	PTK2B oligo ant	Cav3 T inh	PostGolgi ctrl
CC1CCc2c(sc3ncnc(NCCCOC(C)C)c23)C1 (stereo not drawn)	x	2	10	-0.26	-4.7	32*
CC(C)Cn1c(Cc2ccccc2)n[nH]c1=S	x	-17	12	-0.63	-0.47	-4
CCOC(=O)Cn1c(CN(Cc2ccccc2)Cc2ccccc2)nc2c1c(=O)n(C)c(=O)n2C	35	9	-9	-1.2	-4	19
COc1ccc(CCNC(=O)c2nnc(Cc3ccc(Cl)cc3)o2)cc1OC	x	10	-5	x	-3.6*	-1
CN(C)CCNc1oc(COc2ccc(Cl)cc2Cl)nc1C#N	x	1	7	1.3	0.35	-3
OCc1nc2ccccc2n1CCCOc1ccccc1	6	5	0	-0.14	-2.6	3
CC1CCCCN1S(=O)(=O)c1ccc(C(=O)Nc2nnc(-c3ccccc3Cl)o2)cc1 (stereo not drawn)	100*	5	4	-2.3	x	2
COc1ccccc1Cn1c(=O)c2ccccc2n2c(SCC(=O)N3CCCCC3)nnc12	-1	x	x	x	x	x
COCCN(CC(=O)NCc1ccc(OC)cc1)C(=O)CCC(=O)Nc1nccs1	-17	3	4	-0.22	1.2	-4
C=CCN1C(=Nc2cccnc2)SCC1(O)c1ccc(C)cc1 (stereo not drawn)	37	6	3	x	-0.022	43*
Cc1ccc(-c2nnc(CSc3nnc(COc4ccccc4)n3-c3ccccc3)o2)cc1	53	-1	-22	-0.78	-7*	16
CCCCCOC(=O)C1=C(C)NC(=O)NC1c1ccccc1OCC (stereo not drawn)	22	-1	3	-1.2	-5.7*	15
CC(C(N)=O)N1C(=O)c2cccc3cccc1c23 (stereo not drawn)	x	-4	10	0.32	0.13	6
CC(C)NC(=O)c1c2c(nc3ccccc13)CCCC2	x	x	x	0.62	0.7	x
COC(Cc1n[nH]c(=S)n1-c1ccc(Cl)cc1)OC	x	19	-1	0.92	-0.31	2
O=C(CCn1nc(-c2ccccc2)c2ccccc2c1=O)N1CCN(c2ccccc2)CC1	24	7	-6	-0.71	-5.3*	14
O=C(Cc1ccccc1)Nc1cccc(-c2nnc(-c3ccco3)o2)c1	2	2	-1	-0.77	-0.18	4
COc1ccc(/C=N/NC(=O)c2ccn[nH]2)cc1COc1ccc(F)cc1	x	-6	-1	-3.2*	-0.24	-3
Cc1[nH]c(=O)[nH]c(=O)c1S(=O)(=O)NCC12CC3CC(CC(C3)C1)C2	-4	-2	4	0.2	-1.6	43*
CC(C)C(=O)Nc1cccc(C(=O)OCC(=O)c2ccc(Cl)cc2Cl)c1	x	0	-6	-3.5*	0.25	6
CC(=O)SC(C)CC(=O)NCc1ccccc1 (stereo not drawn)	x	-9	3	-0.02	-0.75	-4
C=CCc1cc(C=O)cc(OC)c1OCc1c(Cl)cccc1Cl	x	-3	-2	-0.9	-1.1	14
CCCOc1ccc(C(=O)N2CCN(c3ccc(NC(=O)CC)cc3Cl)CC2)cc1	63*	9	-12	-1.5	-0.41	13
CCCc1nc2sc3c(SCC(=O)NCc4ccco4)ncnc3c2c2c1CCC2	24	-10	-18	-0.22	0.51	7
CCN(c1ccccc1)S(=O)(=O)c1ccc(C(=O)Nc2nnc(COC)o2)cc1	95*	-3	11	-2.3	x	8
O=[N+]([O-])c1ccc2c(c1)C(N1CCOCC1)/C(=C/COc1ccc(F)cc1)O2 (stereo not drawn)	x	2	-6	-0.46	-7.3*	8
NC(=O)c1ccccc1NC(=O)/C=C/c1c(Cl)cccc1Cl	x	-8	-1	-2.6	-1.1	8
COc1cccc(N2CCN(c3ncnc4c3cnn4-c3ccc(C)cc3C)CC2)c1	30	3	-9	x	1.4	46*
Cn1cnnc1SCC(=O)c1ccc2c(c1)CCCC2	-1	1	6	-0.01	0.78	2
CCOC(=O)c1oc2cccc(OCC(O)CNC(C)C)c2c1C (stereo not drawn)	1	2	6	0.02	x	-11

Screening data as filed in PubChem.
